Experimental data gathered from unrelated publications.
Target: Testis-specific serine/threonine-protein kinase 1 (TSSK1B, Homo sapiens, UniProt Q9BXA7)
Residues used in one study (Q9BXA7 1-367): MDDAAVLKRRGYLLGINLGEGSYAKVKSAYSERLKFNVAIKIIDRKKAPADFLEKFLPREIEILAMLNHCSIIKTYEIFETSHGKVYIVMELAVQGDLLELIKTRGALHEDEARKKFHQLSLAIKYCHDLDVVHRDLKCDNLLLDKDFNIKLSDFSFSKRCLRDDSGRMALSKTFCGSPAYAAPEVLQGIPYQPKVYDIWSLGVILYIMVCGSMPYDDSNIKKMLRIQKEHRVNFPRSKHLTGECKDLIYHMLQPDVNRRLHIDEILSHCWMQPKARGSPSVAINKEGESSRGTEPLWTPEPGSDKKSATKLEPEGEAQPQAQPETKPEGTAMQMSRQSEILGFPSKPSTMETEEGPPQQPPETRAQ

COc1ccc2c(c1)O[C@H](c1ccc(OC)c(OC)c1)C[C@@H]2NC(=O)C1(c2ccc3c(c2)OC(F)(F)O3)CC1 — remaining binding (cell-free assay; competition with immobilised ligand; 1 µM): 100%
O=C(NCC1CCOCC1)c1n[nH]cc1NC(=O)c1c(F)cccc1F — remaining binding (binding; competition with immobilised ligand; 1 µM): 97%
Cn1cc(Cl)c2c(Oc3c(F)cc(Nc4cc(Cl)nc(N)n4)cc3F)ccnc21 — remaining binding (cell-free assay; competition with immobilised ligand; 0.1 µM): 100%
COc1cnc(Nc2cccc(S(N)(=O)=O)c2)nc1N1CCN(c2ccccc2)C(=O)C1 — remaining binding (binding; competition with immobilised ligand; 1 µM): 92%
CN(C)c1nccc(-c2cnc3ncccn23)n1 — remaining binding (binding; 1 µM): 100%
O=C(c1ccc(Nc2ncc(Cl)c(-c3cc4ccccc4s3)n2)cc1)N1CCC(N2CCCC2)CC1 — remaining binding (binding; competition with immobilised ligand; 1 µM): 85%
c1cncc(-c2cccc(Nc3nccc(NC4CCCCC4)n3)c2)c1 — remaining binding (binding; competition with immobilised ligand; 10 µM): 60%
Cc1noc([C@H]2C[C@@H](c3ccc(C(F)(F)F)cc3)CN(C(=O)N3CCS(=O)(=O)C3)C2)n1 — remaining binding (cell-free assay; competition with immobilised ligand; 1 µM): 100%
O=C(NCCCN1CCOCC1)c1ccc(Nc2nccc(-c3cc4ccccc4s3)n2)cc1 — remaining binding (binding; competition with immobilised ligand; 1 µM): 93%
C=CC(=O)N1CCC(C(=O)NCC(=O)N2CCN(c3nc(-c4cnc(N)nc4C(F)F)nc(N4CCOCC4)n3)CC2)CC1 — remaining binding (binding; competition with immobilised ligand; 1 µM): 95%
CNC(=O)Nc1ccc2c(c1)CC[C@@]21OC(=O)N(CC(=O)N(Cc2ccc(F)cc2)[C@@H](C)C(F)(F)F)C1=O — remaining binding (cell-free assay; competition with immobilised ligand; 1 µM): 84%
CN(c1nccc(-c2cnn3ncccc23)n1)C1CC1 — remaining binding (binding; 1 µM): 100%
O=C(N1CCS(=O)(=O)CC1)N1C[C@H](c2ccc(OC(F)(F)F)cc2)C[C@H](c2nc(C3CC3)no2)C1 — remaining binding (cell-free assay; competition with immobilised ligand; 1 µM): 95%
C[C@@H]1CN(c2ccc3ncc(-c4ccc5[nH]nc(C6CC6)c5c4)n3n2)C[C@H](C)O1 — remaining binding (binding; competition with immobilised ligand; 0.5 µM): 100%
Cc1cnc(Nc2ccc(C(=O)N3CCC(N4CCCC4)CC3)cc2)nc1-c1cc2ccccc2s1 — remaining binding (binding; competition with immobilised ligand; 1 µM): 85%
C[C@H]1CCN(c2nccc(-c3cnn4ncccc34)n2)C1 — remaining binding (binding; 1 µM): 98%
CC(C)CC(=O)N1CCc2nc(-c3ccc(Br)cc3)nc(N(C)Cc3ccccc3)c2C1 — remaining binding (cell-free assay; competition with immobilised ligand; 0.1 µM): 99%
COc1ccnn2ncc(-c3ccnc(N(C)C)n3)c12 — remaining binding (binding; 1 µM): 100%
Nc1ncc2c(n1)-c1c([nH]c3ccc(C#CC4CC4)cc13)CCCC2 — remaining binding (binding; competition with immobilised ligand; 1 µM): 100%
Cc1cnn2ncc(-c3ccnc(N(C)C)n3)c2c1 — remaining binding (binding; 1 µM): 100%
COc1ccc2cc(OCC3(C(=O)O)CN(C(=O)c4ccc(F)cc4)C3)ccc2c1 — remaining binding (cell-free assay; competition with immobilised ligand; 1 µM): 100%
N[C@H]1CCN(c2nccc(-c3cnn4ncccc34)n2)C1 — remaining binding (binding; 1 µM): 100%
C[C@@H](c1ccc(-n2cnc3c(N)ncnc32)cc1)N1CCc2nn(C)c(Cc3ccccc3)c2C1=O — remaining binding (binding; competition with immobilised ligand; 0.1 µM): 100%
c1cnn2ncc(-c3ccnc(N4CCC45COC5)n3)c2c1 — remaining binding (binding; 1 µM): 65%
NS(=O)(=O)c1cc(NC(=O)C2(c3ccccc3Cl)CC2)ccc1Oc1cccc(Cl)c1 — remaining binding (cell-free assay; competition with immobilised ligand; 1 µM): 100%
